Assays:
Rattus norvegicus [1] = assay: Gastric toxicity in albino rat assessed as ulcer index at 100 mg/kg, po after 5 hrs; assay type: organism-based; design: dose 100 mg/kg, route oral; settings: in vivo
Outline: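 Rats dosed orally at 100 mg/kg in 0.5% CMC (n = 4). Stomach lesions counted and graded by area: level I <1 mm², II 1–3 mm², III >3 mm². Ulcer index = 1×(level I count) + 2×(level II) + 3×(level III). Mean ± SEM; one-way ANOVA versus control.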

Rattus norvegicus [2] = assay: Antiinflammatory activity in albino rat assessed as inhibition of carrageenan-induced paw edema at 100 mg/kg, po administered 30 mins prior to challenge measured after 5 hrs relative to untreated control; assay type: functional
Outline: (§1)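 Adult male albino rats (120–140 g), groups of four, fasted 24 h with water allowed. Test compound suspended in 0.5% w/v CMC in water, given orally at 100 mg/kg; controls received CMC alone. After 30 min, 0.1 mL of 1% carrageenan in saline injected subplantar into right hind paw, saline into left. Paw thickness measured by caliper; % inhibition = [(VR−VL)control − (VR−VL)treated]/(VR−VL)control ×100; one-way ANOVA versus control.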

Rattus norvegicus [3] = assay: Antiinflammatory activity in albino rat assessed as inhibition of carrageenan-induced paw edema at 100 mg/kg, po administered 30 mins prior to challenge measured after 2 hrs relative to untreated control; assay type: functional; outline: as §1
Rattus norvegicus [4] = assay: Antiinflammatory activity in albino rat assessed as inhibition of carrageenan-induced paw edema at 100 mg/kg, po administered 30 mins prior to challenge measured after 1 hr relative to untreated control; assay type: functional; outline: as §1
Rattus norvegicus [5] = assay: Antiinflammatory activity in albino rat assessed as inhibition of carrageenan-induced paw edema at 100 mg/kg, po administered 30 mins prior to challenge measured after 3 hrs relative to untreated control; assay type: functional; outline: as §1
Rattus norvegicus [6] = assay: Antiinflammatory activity in albino rat assessed as inhibition of carrageenan-induced paw edema at 100 mg/kg, po administered 30 mins prior to challenge measured after 4 hrs relative to untreated control; assay type: functional; outline: as §1
[7] = Induction of nitric oxide release at 0.1 mM after 3 hrs in phosphate buffer at pH 7.4 by Griess assay; assay type: physicochemical; settings: pH 7.4, 3 h, 100 µM
Outline: (§2)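 Compound at a final 10^-4 M with 0.5 mM N-acetylcysteine in phosphate buffer pH 7.4 at 37 °C. Reaction mixture treated with Griess reagent (sulfanilamide, N-naphthylethylenediamine, phosphoric acid), 10 min at room temperature, absorbance read at 546 nm. Sodium nitrite standards (10–80 nmol/mL) used for calibration. NO reported as mol/mol, n = 4 reaction mixtures.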

[8] = Induction of nitric oxide release at 0.1 mM after 6 hrs in phosphate buffer at pH 7.4 by Griess assay; assay type: physicochemical; settings: pH 7.4, 6 h, 100 µM; outline: as §2
[9] = Induction of nitric oxide release at 0.1 mM after 2 hrs in phosphate buffer at pH 7.4 by Griess assay; assay type: physicochemical; settings: pH 7.4, 2 h, 100 µM; outline: as §2
[10] = Induction of nitric oxide release at 0.1 mM after 4 hrs in phosphate buffer at pH 7.4 by Griess assay; assay type: physicochemical; settings: pH 7.4, 4 h, 100 µM; outline: as §2
[11] = Induction of nitric oxide release at 0.1 mM after 1 hr in phosphate buffer at pH 7.4 by Griess assay; assay type: physicochemical; settings: pH 7.4, 1 h, 100 µM; outline: as §2
Rattus norvegicus [12] = assay: Antiinflammatory activity in albino rat assessed as inhibition of carrageenan-induced paw edema at 100 mg/kg, po administered 30 mins prior to challenge measured after 3 hrs relative to indomethacin; assay type: functional; design: scale not given: the % may be the effect or the level left
Outline: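 Carrageenan paw edema in male albino rats (120–140 g, n = 4, fasted 24 h), compound 100 mg/kg po in 0.5% CMC 30 min before subplantar 1% carrageenan (0.1 mL). Percent edema inhibition at the stated hour from right minus left paw thickness versus the CMC control, then expressed as a percentage of the indomethacin (100 mg/kg) response at the same time.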

[13] = Induction of nitric oxide release at 0.1 mM in 0.1 N HCl buffer at pH 1.0 by Griess assay; assay type: physicochemical; settings: pH 1, 100 µM
Outline: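 Griess procedure as at neutral pH, but in 0.1 N HCl pH 1 in place of phosphate buffer. Compound at a final 10^-4 M with N-acetylcysteine, 37 °C. Absorbance read at 546 nm against sodium nitrite standards (10–80 nmol/mL). Release expressed relative to a theoretical 1 mol NO/mol compound.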

[14] = Induction of nitric oxide release at 0.1 mM after 5 hrs in phosphate buffer at pH 7.4 by Griess assay; assay type: physicochemical; settings: pH 7.4, 5 h, 100 µM; outline: as §2

Activity [7] [mol/mol] | Activity [8] [mol/mol] | Activity [9] [mol/mol] | Activity [10] [mol/mol] | Activity [11] [mol/mol] | Activity [13] | Activity [14] [mol/mol] | SMILES | UI (Rattus norvegicus [1]) | inhibition in vivo at 100 mg/kg (Rattus norvegicus [2]) [%] | inhibition in vivo at 100 mg/kg (Rattus norvegicus [3]) [%] | inhibition in vivo at 100 mg/kg (Rattus norvegicus [4]) [%] | inhibition in vivo at 100 mg/kg (Rattus norvegicus [5]) [%] | inhibition in vivo at 100 mg/kg (Rattus norvegicus [6]) [%] | Activity (Rattus norvegicus [12]) [%]
 |  |  |  |  |  |  | Nc1ccc(C(=O)/C=C/c2ccc(Cl)cc2)cc1 | 18 | 54 | 50 | 41 | 60 | 58 | 
 |  |  |  |  |  |  | Nc1ccc(C(=O)/C=C/c2ccc3c(c2)OCO3)cc1 | 20 | 47 | 44 | 32 | 55 | 50 | 
 |  |  |  |  |  |  | Nc1ccc(C(=O)/C=C/c2ccco2)cc1 | 29 | 30 | 38 | 33 | 42 | 33 | 
 |  |  |  |  |  |  | COc1ccc(/C=C/C(=O)c2ccc(NC(=O)CBr)cc2)cc1 | 28 | 34 | 42 | 37 | 46 | 41 | 
 |  |  |  |  |  |  | O=C(CBr)Nc1ccc(C(=O)/C=C/c2ccc3c(c2)OCO3)cc1 | 24 | 46 | 45 | 40 | 53 | 48 | 
 |  |  |  |  |  |  | O=C(CBr)Nc1ccc(C(=O)/C=C/c2ccco2)cc1 | 25.8 | 25 | 37 | 30 | 41 | 33 | 
 |  |  |  |  |  |  | CC(Br)C(=O)Nc1ccc(C(=O)/C=C/c2ccc(Cl)cc2)cc1 (centres undefined) | 16.7 | 50 | 45 | 39 | 59 | 54 | 
 |  |  |  |  |  |  | COc1ccc(/C=C/C(=O)c2ccc(NC(=O)C(C)Br)cc2)cc1 (centres undefined) | 30.1 | 31 | 40 | 39 | 40 | 38 | 
 |  |  |  |  |  |  | CC(Br)C(=O)Nc1ccc(C(=O)/C=C/c2ccc3c(c2)OCO3)cc1 (centres undefined) | 18 | 50 | 43 | 37 | 56 | 53 | 
 |  |  |  |  |  |  | CC(Br)C(=O)Nc1ccc(C(=O)/C=C/c2ccco2)cc1 (centres undefined) | 25.3 | 34 | 37 | 30 | 42 | 36 | 
 |  |  |  |  |  |  | CC(=O)c1ccc(OCC(=O)Nc2ccc(C(=O)/C=C/c3ccc(Cl)cc3)cc2)cc1 | 8.1 | 55 | 52 | 43 | 61 | 58 | 
 |  |  |  |  |  |  | COc1ccc(/C=C/C(=O)c2ccc(NC(=O)COc3ccc(C(C)=O)cc3)cc2)cc1 | 6 | 30 | 35 | 28 | 42 | 33 | 
 |  |  |  |  |  |  | CC(=O)c1ccc(OCC(=O)Nc2ccc(C(=O)/C=C/c3ccco3)cc2)cc1 | 5 | 36 | 32 | 28 | 45 | 39 | 
0.22 | 0.36 | 0.19 | 0.41 | 0.13 | Not Active | 0.37 | C/C(=N/O)c1ccc(OCC(=O)Nc2ccc(C(=O)/C=C/c3ccc(Cl)cc3)cc2)cc1 | 2.2 | 49 | 54 | 39 | 66 | 55 | 85
0.14 | 0.15 | 0.12 | 0.3 | 0.11 | Not Active | 0.16 | COc1ccc(/C=C/C(=O)c2ccc(NC(=O)COc3ccc(/C(C)=N\O)cc3)cc2)cc1 | 5 | 37 | 41 | 33 | 46 | 42 | 59
0.25 | 0.24 | 0.16 | 0.31 | 0.14 | Not Active | 0.26 | C/C(=N/O)c1ccc(OCC(=O)Nc2ccc(C(=O)/C=C/c3ccc4c(c3)OCO4)cc2)cc1 | 4 | 44 | 49 | 40 | 59 | 52 | 77
0.12 | 0.13 | 0.12 | 0.28 | 0.1 | Not Active | 0.14 | C/C(=N/O)c1ccc(OCC(=O)Nc2ccc(C(=O)/C=C/c3ccco3)cc2)cc1 | 4.8 | 42 | 44 | 36 | 49 | 48 | 64
0.47 | 0.3 | 0.27 | 0.482 | 0.11 | Not Active | 0.52 | COc1ccc(/C=C/C(=O)c2ccc(NC(=O)COCc3c(-c4ccccc4)no[n+]3[O-])cc2)cc1 | 2 | 49 | 42 | 30 | 56 | 55 | 73
0.4 | 0.54 | 0.23 | 0.499 | 0.16 | Not Active | 0.65 | O=C(COCc1c(-c2ccccc2)no[n+]1[O-])Nc1ccc(C(=O)/C=C/c2ccco2)cc1 | 2.5 | 49 | 45 | 30 | 59 | 58 | 76
 |  |  |  |  |  |  | COc1ccc(/C=C/C(=O)c2ccc(N)cc2)cc1 | 22.5 | 40 | 48 | 42 | 51 | 48 | 
 |  |  |  |  |  |  | [O-][n+]1onc(-c2ccccc2)c1CO | 1.5 |  |  |  |  |  | 
